Residues, ends and D or L forms follow the SMILES beside them. *: point of attachment. AMC = Cc1cc(=O)oc2cc(N*)ccc12; Cbz = O=C(OCc1ccccc1)*
Experiments:
POP [1] = target: T1, POP (Homo sapiens, UniProt P48147); details: cited from earlier work
T1 sequence (P48147 1-710): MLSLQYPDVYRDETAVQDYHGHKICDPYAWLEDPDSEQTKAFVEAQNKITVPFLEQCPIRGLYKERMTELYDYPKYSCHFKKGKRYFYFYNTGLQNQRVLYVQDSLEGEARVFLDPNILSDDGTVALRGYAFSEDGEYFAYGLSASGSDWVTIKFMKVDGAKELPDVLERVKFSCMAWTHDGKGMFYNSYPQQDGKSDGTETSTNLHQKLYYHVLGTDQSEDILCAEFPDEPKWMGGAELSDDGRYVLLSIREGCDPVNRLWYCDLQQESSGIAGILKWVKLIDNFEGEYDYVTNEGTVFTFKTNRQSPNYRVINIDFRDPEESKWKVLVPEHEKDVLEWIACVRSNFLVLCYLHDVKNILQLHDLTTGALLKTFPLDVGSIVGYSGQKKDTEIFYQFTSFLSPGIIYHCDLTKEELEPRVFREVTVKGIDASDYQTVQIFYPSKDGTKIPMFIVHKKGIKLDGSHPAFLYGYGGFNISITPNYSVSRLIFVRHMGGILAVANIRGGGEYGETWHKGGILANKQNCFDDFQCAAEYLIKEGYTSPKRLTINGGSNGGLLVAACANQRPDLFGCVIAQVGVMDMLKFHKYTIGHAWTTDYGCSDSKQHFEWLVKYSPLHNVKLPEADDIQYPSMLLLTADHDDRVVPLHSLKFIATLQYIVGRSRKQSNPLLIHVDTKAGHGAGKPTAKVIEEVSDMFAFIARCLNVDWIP

APCE/FAP = target: T2, APCE/FAP (Homo sapiens, UniProt Q12884); experiment: Enzyme assay with fluorogenic substrate, APCE/FAP; format: biochemical; details: 10 μM inhibitor
T2 sequence (Q12884 24-760 limits assumed): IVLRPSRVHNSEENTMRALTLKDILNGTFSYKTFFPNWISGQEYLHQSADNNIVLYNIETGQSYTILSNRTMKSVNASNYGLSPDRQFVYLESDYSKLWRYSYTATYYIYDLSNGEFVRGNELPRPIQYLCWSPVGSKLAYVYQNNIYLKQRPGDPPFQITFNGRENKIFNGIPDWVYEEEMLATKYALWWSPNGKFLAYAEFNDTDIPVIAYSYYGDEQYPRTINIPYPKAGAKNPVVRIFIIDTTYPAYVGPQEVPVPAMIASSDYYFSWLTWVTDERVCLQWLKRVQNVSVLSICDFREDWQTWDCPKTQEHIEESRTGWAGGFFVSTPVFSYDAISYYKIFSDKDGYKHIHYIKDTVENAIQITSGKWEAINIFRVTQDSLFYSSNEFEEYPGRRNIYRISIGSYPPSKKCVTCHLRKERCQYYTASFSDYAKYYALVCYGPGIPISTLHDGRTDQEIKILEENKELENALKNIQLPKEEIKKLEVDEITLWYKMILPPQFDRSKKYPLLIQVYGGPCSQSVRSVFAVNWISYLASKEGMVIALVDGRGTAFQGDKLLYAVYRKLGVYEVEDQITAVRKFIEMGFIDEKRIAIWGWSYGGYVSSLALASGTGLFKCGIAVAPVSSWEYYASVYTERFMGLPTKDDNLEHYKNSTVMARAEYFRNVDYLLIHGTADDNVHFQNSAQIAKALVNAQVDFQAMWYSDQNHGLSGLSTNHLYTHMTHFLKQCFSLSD

DPPIV [2] = target: T3, DPPIV (Homo sapiens, UniProt P27487); experiment: Enzyme assay with fluorogenic substrate, DPPIV; format: biochemical
T3 sequence (P27487 whole entry, species assumed): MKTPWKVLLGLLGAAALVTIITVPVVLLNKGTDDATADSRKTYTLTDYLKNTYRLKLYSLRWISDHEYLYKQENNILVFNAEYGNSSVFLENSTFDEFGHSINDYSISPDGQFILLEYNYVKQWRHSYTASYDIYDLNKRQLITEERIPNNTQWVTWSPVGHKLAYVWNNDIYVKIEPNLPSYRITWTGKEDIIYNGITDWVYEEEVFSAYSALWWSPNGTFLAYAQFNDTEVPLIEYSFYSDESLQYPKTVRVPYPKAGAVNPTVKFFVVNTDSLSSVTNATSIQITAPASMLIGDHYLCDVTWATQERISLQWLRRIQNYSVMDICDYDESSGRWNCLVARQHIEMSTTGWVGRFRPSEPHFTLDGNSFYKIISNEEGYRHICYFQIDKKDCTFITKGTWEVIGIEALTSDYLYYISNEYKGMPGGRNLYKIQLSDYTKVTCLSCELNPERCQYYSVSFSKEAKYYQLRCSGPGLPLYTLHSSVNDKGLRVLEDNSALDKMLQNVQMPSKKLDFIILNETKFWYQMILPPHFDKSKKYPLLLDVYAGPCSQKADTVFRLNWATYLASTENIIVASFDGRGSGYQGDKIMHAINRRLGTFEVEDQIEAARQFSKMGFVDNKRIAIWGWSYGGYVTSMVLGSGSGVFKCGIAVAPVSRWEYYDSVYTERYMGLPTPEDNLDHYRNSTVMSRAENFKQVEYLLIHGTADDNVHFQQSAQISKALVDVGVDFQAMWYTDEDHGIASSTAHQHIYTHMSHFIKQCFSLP

POP [3] = target: T1, POP; experiment: Enzyme assay with fluorogenic substrate, POP; format: biochemical; details: 100 nM inhibitor; in buffer
APCE and POP = format: biochemical, human; details: non-POP-supplemented plasma; 10 μM inhibitor; 100 μM substrate
Method in brief: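 Pooled plasma from four donors, with or without 0.05 μg added POP, was assayed with 10 μM inhibitor or no inhibitor. Cleavage was compared with uninhibited plasma. Values are mean ± SD of three experiments.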

[4] = pH 7.8; cited from earlier work
DPPIV [5] = target: T3, DPPIV; details: cited from earlier work

In the case of `Cc1cc(=O)oc2cc(NC(=O)[C@@H]3CCCN3C(=O)CN)ccc12` [GP-AMC] (H-Gly-Pro-{AMC}), the “cleavage by POP” value (POP [1]) is listed as “not cleaved”.

In the case of acetyl-KLR-L-boroPro, the “inhibitory activity towards APCE/FAP” value (APCE/FAP) is reported as “no inhibitory activity”, the “inhibitory activity towards DPPIV” value (DPPIV [2]; 10 μM inhibitor) is reported as “no inhibitory activity” and the “inhibition of POP” value (POP [3]) is reported as “total inhibition”. The “inhibition of MEPLGRQLTSGP-AMC cleavage in plasma” value (APCE and POP) was “not inhibited”.

With `CC(=O)N[C@@H](CCCNC(=N)N)C(=O)NCC(=O)NCC(=O)N1CCC[C@H]1B(O)O` [Inhibitor no. 2, Ac-Arg-Gly-Gly-L-boroPro] the DPPIV selectivity (DPPIV [2]; Ki(app) (DPPIV)/Ki(app) (APCE/FAP)) was 19.

For `CC(C)[C@H](N)C(=O)N1CCC[C@H]1B(O)O` [Val-boroPro], the “stability of inhibitory activity in aqueous media” value [4] is listed as “rapidly loses inhibitory activity”.

For `Cc1cc(=O)oc2cc(NC(=O)[C@@H]3CCCN3C(=O)CNC(=O)OCc3ccccc3)ccc12` [Z-GP-AMC, benzyloxycarbonyl (Z)-GP-AMC] (Cbz-Gly-Pro-{AMC}), the “cleavage by DPPIV” value (DPPIV [5]) is listed as “not cleaved”.
